# Measured values reported in ChEMBL document CHEMBL4813982, “Novel pyrazolo[4,3-d]pyrimidine microtubule targeting agents (MTAs): Synthesis, structure-activity relationship, in vitro and in vivo evaluation as antitumor agents” (Bioorg Med Chem Lett, 2021).
# What was measured:
# Tubulin (Homo sapiens) = Tubulin (Homo sapiens) (UniProt P68371+Q9H4B7+P0DPH7+P68366+Q13509+Q71U36+P04350+Q3ZCM7+P07437+P68363+Q9BQE3+Q6PEY2+Q13885+Q9BVA1+Q9BUF5); assay: Inhibition of [3H]colchicine binding to tubulin (unknown origin) at 5 uM relative to control; assay type: protein-complex assay
# Tubulin = assay: Inhibition of tubulin assembly (unknown origin); assay type: protein-complex assay, Homo sapiens
# OVCAR-8 = assay: Antiproliferative activity against human OVCAR-8 cells; assay type: functional, cell-based
# NCI/ADR-RES = assay: Antiproliferative activity against human NCI/ADR-RES cells overexpressing Pgp; assay type: functional, cell-based
# [1] = Resistance ratio of IC50 for antiproliferative activity against human NCI/ADR-RES cells expressing Pgp to IC50 for antiproliferative activity against human OVCAR-8 cells; assay type: functional
# Outline: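 Resistance ratio: IC50 in Pgp-overexpressing NCI/ADR-RES cells divided by IC50 in parental OVCAR-8 cells.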
compound,measurement,setting,value
CC(C)Oc1ccc(N(C)c2nc(Cl)nc3cnn(C)c23)cc1,inhibition,Tubulin (Homo sapiens),85%
same,IC50,Tubulin,1100 nM
same,IC50,OVCAR-8,49 nM
same,IC50,NCI/ADR-RES,44 nM
same,Ratio IC50,[1],0.89
COc1ccc(N(C)c2nc(C)nc3c(Cc4ccccc4)c[nH]c23)cc1,IC50,Tubulin,21000 nM
